Measurements published in ChEMBL document CHEMBL3585293, “Design, antiviral and cytostatic properties of isoxazolidine-containing amonafide analogues” (Bioorg Med Chem, 2015).

System: L1210
Assay: Cytotoxicity against mouse L1210 cells assessed as inhibition of cell proliferation
Assay type: functional, cell-based
Settings: not given

CCOP(=O)(OCC)[C@@H]1C[C@@H](C(=O)Nc2cc3c4c(cccc4c2)C(=O)N(CCN(CC)CC)C3=O)ON1C (racemic) and CCOP(=O)(OCC)[C@@H]1C[C@H](C(=O)Nc2cc3c4c(cccc4c2)C(=O)N(CCN(CC)CC)C3=O)ON1C (racemic) are within 1.5-fold of each other in IC50: 11 µM for the first, 16 µM for the second.

Going from O=c1[nH]cc(F)c(=O)[nH]1 [FLUOROURACIL] to CCCN1C(=O)c2cccc3cc(NC(=O)[C@H]4C[C@@H](P(=O)(OCC)OCC)N(C)O4)cc(c23)C1=O (racemic), the IC50 rises from 0.33 µM to 76 µM (230-fold). The first is the more potent here.

CCOP(=O)(OCC)[C@@H]1C[C@@H](C(=O)Nc2cc3c4c(cccc4c2)C(=O)N(CC(C)C)C3=O)ON1C (relative stereo) and CCOP(=O)(OCC)[C@@H]1C[C@H](C(=O)Nc2cc3c4c(cccc4c2)C(=O)N(CC(C)C)C3=O)ON1C (racemic) are within 1.5-fold of each other in IC50: 72 µM for the first, 73 µM for the second.

System: Human alphaherpesvirus 1
Assay: Antiviral activity against thymidine kinase-deficient acyclovir-resistant Herpes simplex virus 1 KOS infected in HEL cells assessed as reduction of virus-induced cytopathogenicity
Assay type: functional, organism-based
Settings: Human alphaherpesvirus 1, KOS

In the case of O=c1[nH]c(=O)n([C@H]2C[C@H](O)[C@@H](CO)O2)cc1/C=C/Br [BRIVUDINE], the EC50 is reported as 2 µM.

System: Cytomegalovirus
Assay: Antiviral activity against Cytomegalovirus AD-169 infected in HEL cells assessed as reduction of virus-induced cytopathogenicity
Assay type: functional, organism-based
Settings: Human betaherpesvirus 5, AD-169, HEL

Compared with COc1cccc(N2CCN(C3=Nc4c(F)cccc4[C@H](CC(=O)O)N3c3cc(C(F)(F)F)ccc3OC)CC2)c1 [LETERMOVIR], CCOP(=O)(OCC)[C@@H]1C[C@@H](C(=O)Nc2cc3c4c(cccc4c2)C(=O)N(CC(C)C)C3=O)ON1C (relative stereo) is higher in EC50: 0.0046 µM for the first, > 100 µM for the second. The first is the more potent here.

Going from CCOP(=O)(OCC)[C@@H]1C[C@@H](C(=O)Nc2cc3c4c(cccc4c2)C(=O)N(CCN(CC)CC)C3=O)ON1C (racemic) to CCOP(=O)(OCC)[C@@H]1C[C@H](C(=O)Nc2cc3c4c(cccc4c2)C(=O)N(CCN(CC)CC)C3=O)ON1C (racemic), the EC50 rises from 55 µM to 100 µM (1.8-fold). The first is the more potent here.

First: Nc1nc2c(ncn2COC(CO)CO)c(=O)[nH]1 [GANCICLOVIR]
Second: CCOP(=O)(OCC)[C@@H]1C[C@H](C(=O)Nc2cc3c4c(cccc4c2)C(=O)N(CC(C)C)C3=O)ON1C (racemic)
The EC50 of the first is 7.1-fold lower: 6.3 µM for the first, 45 µM for the second. The first is the more potent here.

Compound CCCN1C(=O)c2cccc3cc(NC(=O)[C@H]4C[C@@H](P(=O)(OCC)OCC)N(C)O4)cc(c23)C1=O (racemic) has an EC50 of 45 µM.

System: Human alphaherpesvirus 3
Assay: Antiviral activity against Varicella-zoster virus expressing thymidine kinase infected in HEL cells assessed as reduction of virus-induced plaque formation
Assay type: functional, organism-based
Settings: Human alphaherpesvirus 3, HEL
Summary of the method: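 Plaque-reduction assay in HEL cells. TK+ VZV strains were Oka and YS; TK- strains were 07-1 and YS-R. Virus input was 100 PFU, with graded compound concentrations. Plaques were counted once formation was complete in untreated infected controls. […] Two independent experiments were run.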

Compared with O=c1[nH]c(=O)n([C@H]2C[C@H](O)[C@@H](CO)O2)cc1/C=C/Br [BRIVUDINE], CCCN1C(=O)c2cccc3cc(NC(=O)[C@H]4C[C@@H](P(=O)(OCC)OCC)N(C)O4)cc(c23)C1=O (racemic) is 690-fold higher in EC50: 0.029 µM for the first, 20 µM for the second. The first is the more potent here.

CCOP(=O)(OCC)[C@@H]1C[C@@H](C(=O)Nc2cc3c4c(cccc4c2)C(=O)N(CCN(CC)CC)C3=O)ON1C (racemic) and CCOP(=O)(OCC)[C@@H]1C[C@H](C(=O)Nc2cc3c4c(cccc4c2)C(=O)N(CCN(CC)CC)C3=O)ON1C (racemic) cannot be ordered by EC50: > 20 µM for the first, > 20 µM for the second.

In the case of CCOP(=O)(OCC)[C@@H]1C[C@@H](C(=O)Nc2cc3c4c(cccc4c2)C(=O)N(CC(C)C)C3=O)ON1C (relative stereo), the EC50 is reported as > 100 µM.

System: CCRF-CEM
Assay: Cytotoxicity against human CEM cells assessed as inhibition of cell proliferation
Assay type: functional, cell-based
Settings: not given

CCOP(=O)(OCC)[C@@H]1C[C@@H](C(=O)Nc2cc3c4c(cccc4c2)C(=O)N(CCN(CC)CC)C3=O)ON1C (racemic) and CCOP(=O)(OCC)[C@@H]1C[C@H](C(=O)Nc2cc3c4c(cccc4c2)C(=O)N(CCN(CC)CC)C3=O)ON1C (racemic) are within 1.5-fold of each other in IC50: 21 µM for the first, 23 µM for the second.

CCCN1C(=O)c2cccc3cc(NC(=O)[C@H]4C[C@@H](P(=O)(OCC)OCC)N(C)O4)cc(c23)C1=O (racemic) and CCOP(=O)(OCC)[C@@H]1C[C@@H](C(=O)Nc2cc3c4c(cccc4c2)C(=O)N(CC(C)C)C3=O)ON1C (relative stereo) are within 1.5-fold of each other in IC50: 47 µM for the first, 48 µM for the second.

Compound CCOP(=O)(OCC)[C@@H]1C[C@H](C(=O)Nc2cc3c4c(cccc4c2)C(=O)N(CC(C)C)C3=O)ON1C (racemic) has an IC50 of 26 µM.

System: HeLa
Assay: Cytotoxicity against human HeLa cells assessed as inhibition of cell proliferation
Assay type: functional, cell-based
Settings: not given

Compared with CCOP(=O)(OCC)[C@@H]1C[C@@H](C(=O)Nc2cc3c4c(cccc4c2)C(=O)N(CCN(CC)CC)C3=O)ON1C (racemic), CCOP(=O)(OCC)[C@@H]1C[C@H](C(=O)Nc2cc3c4c(cccc4c2)C(=O)N(CCN(CC)CC)C3=O)ON1C (racemic) is 1.8-fold lower in IC50: 13 µM for the first, 7.3 µM for the second. The second is the more potent here.

CCCN1C(=O)c2cccc3cc(NC(=O)[C@H]4C[C@@H](P(=O)(OCC)OCC)N(C)O4)cc(c23)C1=O (racemic) and CCOP(=O)(OCC)[C@@H]1C[C@@H](C(=O)Nc2cc3c4c(cccc4c2)C(=O)N(CC(C)C)C3=O)ON1C (relative stereo) are within 1.5-fold of each other in IC50: 70 µM for the first, 56 µM for the second.

Compound CCOP(=O)(OCC)[C@@H]1C[C@H](C(=O)Nc2cc3c4c(cccc4c2)C(=O)N(CC(C)C)C3=O)ON1C (racemic) has an IC50 of 49 µM.

System: not listed separately
Assay: Cytotoxicity against HEL cells assessed as alternation of cell morphology by microscopic analysis
Assay type: cell-based
Settings: human

O=c1[nH]c(=O)n([C@H]2C[C@H](O)[C@@H](CO)O2)cc1/C=C/Br [BRIVUDINE] and Nc1ccn(C[C@@H](CO)OCP(=O)(O)O)c(=O)n1 [CIDOFOVIR] cannot be ordered by MCC: > 250 µM for the first, > 250 µM for the second.

CCOP(=O)(OCC)[C@@H]1C[C@@H](C(=O)Nc2cc3c4c(cccc4c2)C(=O)N(CCN(CC)CC)C3=O)ON1C (racemic) and CCOP(=O)(OCC)[C@@H]1C[C@H](C(=O)Nc2cc3c4c(cccc4c2)C(=O)N(CCN(CC)CC)C3=O)ON1C (racemic) cannot be ordered by MCC: ≥ 100 µM for the first, > 100 µM for the second.

Nc1nc2c(ncn2COC(CO)CO)c(=O)[nH]1 [GANCICLOVIR] and Nc1nc2c(ncn2COCCO)c(=O)[nH]1 [ACYCLOVIR] cannot be ordered by MCC: > 100 µM for the first, > 250 µM for the second.

CCCN1C(=O)c2cccc3cc(NC(=O)[C@H]4C[C@@H](P(=O)(OCC)OCC)N(C)O4)cc(c23)C1=O (racemic) and CCOP(=O)(OCC)[C@@H]1C[C@@H](C(=O)Nc2cc3c4c(cccc4c2)C(=O)N(CC(C)C)C3=O)ON1C (relative stereo) cannot be ordered by MCC: > 100 µM for the first, > 100 µM for the second.

For CCOP(=O)(OCC)[C@@H]1C[C@H](C(=O)Nc2cc3c4c(cccc4c2)C(=O)N(CC(C)C)C3=O)ON1C (racemic), the MCC was > 100 µM.

System: MDCK
Assay: Cytotoxicity against MDCK cells assessed cell viability by MTS assay
Assay type: cell-based, Canis lupus familiaris
Settings: dog
Summary of the method: (§1)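 Cells were exposed to a range of compound concentrations. Viability was measured by the colorimetric formazan-based MTS assay.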

CCOP(=O)(OCC)[C@@H]1C[C@@H](C(=O)Nc2cc3c4c(cccc4c2)C(=O)N(CCN(CC)CC)C3=O)ON1C (racemic) and CCCN1C(=O)c2cccc3cc(NC(=O)[C@H]4C[C@@H](P(=O)(OCC)OCC)N(C)O4)cc(c23)C1=O (racemic) cannot be ordered by CC50: > 100 µM for the first, > 100 µM for the second.

Going from CCOP(=O)(OCC)[C@@H]1C[C@@H](C(=O)Nc2cc3c4c(cccc4c2)C(=O)N(CC(C)C)C3=O)ON1C (relative stereo) to CCOP(=O)(OCC)[C@@H]1C[C@H](C(=O)Nc2cc3c4c(cccc4c2)C(=O)N(CC(C)C)C3=O)ON1C (racemic), the CC50 falls from > 100 µM to 51.8 µM.

System: not listed separately
Assay: Cytotoxicity against CRFK cells assessed cell viability by MTS assay
Assay type: cell-based, Felis catus
Settings: cat
Summary of the method: as §1

CCOP(=O)(OCC)[C@@H]1C[C@H](C(=O)Nc2cc3c4c(cccc4c2)C(=O)N(CCN(CC)CC)C3=O)ON1C (racemic) and CCCN1C(=O)c2cccc3cc(NC(=O)[C@H]4C[C@@H](P(=O)(OCC)OCC)N(C)O4)cc(c23)C1=O (racemic) cannot be ordered by CC50: > 100 µM for the first, > 100 µM for the second.

For CCOP(=O)(OCC)[C@@H]1C[C@H](C(=O)Nc2cc3c4c(cccc4c2)C(=O)N(CC(C)C)C3=O)ON1C (racemic), the CC50 was > 100 µM.

System: Cytomegalovirus
Assay: Antiviral activity against Cytomegalovirus Davis infected in HEL cells assessed as reduction of virus-induced cytopathogenicity
Assay type: functional, organism-based
Settings: Human betaherpesvirus 5, Davis

First: CCOP(=O)(OCC)[C@@H]1C[C@@H](C(=O)Nc2cc3c4c(cccc4c2)C(=O)N(CCN(CC)CC)C3=O)ON1C (racemic)
Second: CCOP(=O)(OCC)[C@@H]1C[C@H](C(=O)Nc2cc3c4c(cccc4c2)C(=O)N(CCN(CC)CC)C3=O)ON1C (racemic)
The EC50 of the first is lower: 49 µM for the first, ≥ 100 µM for the second. The first is the more potent here.

Going from Nc1nc2c(ncn2COC(CO)CO)c(=O)[nH]1 [GANCICLOVIR] to Nc1ccn(C[C@@H](CO)OCP(=O)(O)O)c(=O)n1 [CIDOFOVIR], the EC50 falls from 7.1 µM to 1.02 µM (7-fold).

First: CCCN1C(=O)c2cccc3cc(NC(=O)[C@H]4C[C@@H](P(=O)(OCC)OCC)N(C)O4)cc(c23)C1=O (racemic)
Second: CCOP(=O)(OCC)[C@@H]1C[C@@H](C(=O)Nc2cc3c4c(cccc4c2)C(=O)N(CC(C)C)C3=O)ON1C (relative stereo)
The EC50 of the first is lower: 45 µM for the first, > 100 µM for the second.

Compound CCOP(=O)(OCC)[C@@H]1C[C@H](C(=O)Nc2cc3c4c(cccc4c2)C(=O)N(CC(C)C)C3=O)ON1C (racemic) has an EC50 of 45 µM.

System: Human alphaherpesvirus 3
Assay: Antiviral activity against thymidine kinase-deficient Varicella-zoster virus infected in HEL cells assessed as reduction of virus-induced plaque formation
Assay type: functional, organism-based
Settings: Human alphaherpesvirus 3, HEL
Summary of the method: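 Plaque-reduction assay in HEL cells. TK+ VZV strains were Oka and YS; TK- strains were 07-1 and YS-R. Virus input was 100 PFU, with graded compound concentrations. Plaques were counted once formation was complete in untreated infected controls. Two independent experiments were run.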

First: O=c1[nH]c(=O)n([C@H]2C[C@H](O)[C@@H](CO)O2)cc1/C=C/Br [BRIVUDINE]
Second: CCCN1C(=O)c2cccc3cc(NC(=O)[C@H]4C[C@@H](P(=O)(OCC)OCC)N(C)O4)cc(c23)C1=O (racemic)
The EC50 of the first is 38-fold lower: 1 µM for the first, 38 µM for the second. The first is the more potent here.

CCOP(=O)(OCC)[C@@H]1C[C@@H](C(=O)Nc2cc3c4c(cccc4c2)C(=O)N(CCN(CC)CC)C3=O)ON1C (racemic) and CCOP(=O)(OCC)[C@@H]1C[C@H](C(=O)Nc2cc3c4c(cccc4c2)C(=O)N(CCN(CC)CC)C3=O)ON1C (racemic) cannot be ordered by EC50: > 20 µM for the first, 36 µM for the second.

With CCOP(=O)(OCC)[C@@H]1C[C@@H](C(=O)Nc2cc3c4c(cccc4c2)C(=O)N(CC(C)C)C3=O)ON1C (relative stereo) the EC50 was > 100 µM.
